# pKi: −log10 of the molar value. Calls of active or inactive are those of the source. The rule behind the calls is not given here.
# What was measured:
# Homo sapiens = species: Homo sapiens; experiment: Ratio Ki for inhibition of [3H]-PDBu binding to PKCalpha C1A domain (unknown origin) to Ki for inhibition of [3H]-PDBu binding to PKCdelta C1B domain (unknown origin)
# [1] = molecular target: Protein kinase C alpha type (Homo sapiens, UniProt P17252); experiment: Inhibition of [3H]-PDBu binding to PKCalpha C1A domain (unknown origin) by competitive binding assay
# Method in brief: (§1)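 Synthetic PKCα-C1A (40 nM) or PKCδ-C1B (13.8 nM) peptide in 50 mM Tris-maleate (pH 7.4 at 4 °C). Mixture contained 20 nM [3H]PDBu (13.92 Ci/mmol), 50 µg/mL dioleoylphosphatidylserine, 3 mg/mL bovine γ-globulin and graded ligand. IC50 by logit analysis; Ki by Goldstein–Barrett equation from IC50 and [3H]PDBu Kd. Two independent experiments, triplicates each; log-scale mean with 95% CI.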
# [2] = molecular target: Protein kinase C delta type (Homo sapiens, UniProt Q05655); experiment: Inhibition of [3H]-PDBu binding to PKCdelta C1B domain (unknown origin) by competitive binding assay; method in brief: as §1
# [3] = Antiproliferative activity against human HBC4 cells after 48 hrs by SRB assay; format: functional; conditions: HBC4, read-out: pGI50 (converted)
# Method in brief: (§2)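 Part of a 39-line human cancer cell panel. Cells plated in RPMI 1640 with 5% FBS and left to attach overnight, then exposed to compound at 10^-8 to 10^-4 M for 48 h. Growth measured by sulforhodamine B staining, absorbance at 525 nm, with a time-0 reading. % growth calculated against control from duplicate points. GI50 is the concentration giving 50% growth inhibition versus untreated control.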
# MDA-MB-231 = experiment: Antiproliferative activity against human MDA-MB-231 cells after 48 hrs by SRB assay; format: functional; conditions: MDA-MB-231, read-out: pGI50 (converted); method in brief: as §2
# SF-295 = experiment: Antiproliferative activity against human SF-295 cells after 48 hrs by SRB assay; format: functional; conditions: SF-295, read-out: pGI50 (converted); method in brief: as §2
# HCC 2998 = experiment: Antiproliferative activity against human HCC 2998 cells after 48 hrs by SRB assay; format: functional; conditions: HCC 2998, read-out: pGI50 (converted); method in brief: as §2
# NCI-H460 = experiment: Antiproliferative activity against human NCI-H460 cells after 48 hrs by SRB assay; format: functional; method in brief: as §2
# A549 = experiment: Antiproliferative activity against human A549 cells after 48 hrs by SRB assay; format: functional; conditions: A549, read-out: pGI50 (converted); method in brief: as §2
# DMS-273 = experiment: Antiproliferative activity against human DMS-273 cells after 48 hrs by SRB assay; format: functional; conditions: DMS-273, read-out: pGI50 (converted); method in brief: as §2
# OVCAR-5 = experiment: Antiproliferative activity against human OVCAR-5 cells after 48 hrs by SRB assay; format: functional; conditions: OVCAR-5, read-out: pGI50 (converted); method in brief: as §2
# St-4 = experiment: Antiproliferative activity against human St-4 cells after 48 hrs by SRB assay; format: functional; conditions: St-4, read-out: pGI50 (converted); method in brief: as §2
# MKN-45 = experiment: Antiproliferative activity against human MKN-45 cells after 48 hrs by SRB assay; format: functional; method in brief: as §2
# Protein kinase C delta type, sequence (Q05655 whole entry, the tested form may be a part): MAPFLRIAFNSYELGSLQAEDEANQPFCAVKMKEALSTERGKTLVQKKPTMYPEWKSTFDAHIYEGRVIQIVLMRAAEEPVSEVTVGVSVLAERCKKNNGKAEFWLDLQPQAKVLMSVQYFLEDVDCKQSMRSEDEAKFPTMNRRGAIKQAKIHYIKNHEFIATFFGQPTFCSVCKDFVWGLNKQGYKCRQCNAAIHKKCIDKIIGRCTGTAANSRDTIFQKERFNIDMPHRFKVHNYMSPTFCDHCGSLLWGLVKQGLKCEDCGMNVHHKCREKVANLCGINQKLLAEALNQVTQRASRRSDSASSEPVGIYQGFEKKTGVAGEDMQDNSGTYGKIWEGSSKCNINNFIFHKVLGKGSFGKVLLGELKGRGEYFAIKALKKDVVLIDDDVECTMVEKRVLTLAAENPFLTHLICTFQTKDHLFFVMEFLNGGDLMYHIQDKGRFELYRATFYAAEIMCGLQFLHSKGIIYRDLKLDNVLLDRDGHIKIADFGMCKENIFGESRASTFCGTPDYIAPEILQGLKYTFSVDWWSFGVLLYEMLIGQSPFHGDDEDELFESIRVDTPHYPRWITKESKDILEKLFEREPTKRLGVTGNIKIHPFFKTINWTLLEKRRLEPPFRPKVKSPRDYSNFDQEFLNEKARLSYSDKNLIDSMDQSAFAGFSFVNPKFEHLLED
SMILES,Ratio Ki (Homo sapiens),pKi [1],pKi [2],GI50 [3],GI50 (MDA-MB-231),GI50 (SF-295),GI50 (HCC 2998),"GI50 (NCI-H460; NCI-H460, read-out: pGI50 (converted))",GI50 (A549),GI50 (DMS-273),GI50 (OVCAR-5),GI50 (St-4),"GI50 (MKN-45; MKN-45, read-out: pGI50 (converted))",Activity (NCI-H460),Activity (MKN-45)
CC1(C)CC[C@@H]2CC(=O)O[C@@H](CO)CC(=O)O[C@@H]3C[C@@H](CCCCc4ccccc4)O[C@@]1(C3)O2,12,–,–,–,–,–,–,–,–,–,–,–,–,–,–
CC1(C)CC[C@@H]2CC(=O)O[C@@H](CO)CC(=O)O[C@H](CCCCCCc3ccccc3)C[C@@H]1O2,5.2,7.06,7.77,< 10 µM,< 10 µM,< 10 µM,< 10 µM,< 10 µM,< 10 µM,< 10 µM,< 10 µM,< 10 µM,< 10 µM,–,–
CC(C)[C@@]12C[C@@H](C[C@@H](CCCCc3ccccc3)O1)OC(=O)C[C@H](CO)OC(=O)CCO2,0.8,7.00,6.89,–,–,–,–,–,–,–,–,–,–,Active,Active
